Screens (PubChem)
HCV NS3 hel inh = inhibitors of HCV NS3 helicase, primary screen, biochemical, Cy5 molecular beacon fluorescence; Hepatitis C virus NS3 helicase; NS3 helicase DNA unwinding; inhibition, % at 10.9 µM; 290,000 compounds, 0.56% hits; AID 1800, 2009;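 active means inhibition above the mean of all tested compounds plus 3 SD, set per campaign, cut at about 35% in these data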
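Material: hepatitis C virus NS3 helicase domain fragment enzyme; measured by: Cy5 fluorescence, 0 and 60 min reads; control set: DMSO and thioflavine S; incubation: 60 min unwinding reaction at 25 °C after ATP addition; read-out basis: % inhibition from 60/0 min fluorescence ratio, DMSO 0%, thioflavine S 100%; repeats: singlicate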
CHOP UPR activ = activators of apoptotic CHOP UPR arm, primary screen, cell-based, CHO-CHOP luciferase reporter, luminescence, uHTS; UPR activation; percent of tunicamycin response over DMSO baseline; 330,000 compounds, 0.34% hits; activation, % at 10 µM;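 active means at 10 µM dose, activation of 40% or more, normalized to positive control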
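Assay system: CHO cells with stable CHOP pathway luciferase reporter; Buffer or medium: F12 plus 10% serum; Times: 16-18 h cell attachment, then 6 h compound exposure, 37 °C; Signal: luciferase luminescence; Read-out basis: percent activation relative to tunicamycin control; Control set: tunicamycin high control, DMSO low control.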
M18AAP inhibitor = PfM18AAP inhibitors, malaria aminopeptidase, primary screen, biochemical, QFRET, recombinant enzyme | H-Glu-NHMec fluorogenic cleavage | inhibition, % at 7.35 µM | 290,000 compounds, 1.2% hits | AID 1822, 2009;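 active means inhibition above the campaign mean inhibition over all tested compounds plus 3 SD, cut at about 28% in these data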
UPR XBP1 act = activators of adaptive XBP1 UPR arm, primary screen, cell-based, CHO-XBP1 luciferase reporter, luminescence, uHTS | activation, % at 20 µM | 330,000 compounds, 0.33% hits | IRE1-XBP1 UPR activation; percent of tunicamycin response, DMSO as zero;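 active means versus positive control, 20 µM dose yields 30% or more activation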
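Assay system: IRE1-XBP1 luciferase reporter CHO line. Input: 1000 cells/well. Buffer or medium: F12 with 10% serum. Doses: 20 µM, 1% DMSO. Times: overnight seeding at 37 °C, 6 h compound treatment at 37 °C. Technique: Steady-Glo luciferase glow luminescence, 10 min after reagent addition.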
p97 inhibitor = inhibitors of human p97 ATPase, primary screen, biochemical. Transitional endoplasmic reticulum ATPase (Homo sapiens), P55072. recombinant p97 ATPase, Kinase-Glo ATP luminescence, 3 h. inhibition, % at 8 µM. 220,000 compounds, 0.42% hits; in the data active means inhibition above about 15%
Target sequence (P55072 whole entry, looked up): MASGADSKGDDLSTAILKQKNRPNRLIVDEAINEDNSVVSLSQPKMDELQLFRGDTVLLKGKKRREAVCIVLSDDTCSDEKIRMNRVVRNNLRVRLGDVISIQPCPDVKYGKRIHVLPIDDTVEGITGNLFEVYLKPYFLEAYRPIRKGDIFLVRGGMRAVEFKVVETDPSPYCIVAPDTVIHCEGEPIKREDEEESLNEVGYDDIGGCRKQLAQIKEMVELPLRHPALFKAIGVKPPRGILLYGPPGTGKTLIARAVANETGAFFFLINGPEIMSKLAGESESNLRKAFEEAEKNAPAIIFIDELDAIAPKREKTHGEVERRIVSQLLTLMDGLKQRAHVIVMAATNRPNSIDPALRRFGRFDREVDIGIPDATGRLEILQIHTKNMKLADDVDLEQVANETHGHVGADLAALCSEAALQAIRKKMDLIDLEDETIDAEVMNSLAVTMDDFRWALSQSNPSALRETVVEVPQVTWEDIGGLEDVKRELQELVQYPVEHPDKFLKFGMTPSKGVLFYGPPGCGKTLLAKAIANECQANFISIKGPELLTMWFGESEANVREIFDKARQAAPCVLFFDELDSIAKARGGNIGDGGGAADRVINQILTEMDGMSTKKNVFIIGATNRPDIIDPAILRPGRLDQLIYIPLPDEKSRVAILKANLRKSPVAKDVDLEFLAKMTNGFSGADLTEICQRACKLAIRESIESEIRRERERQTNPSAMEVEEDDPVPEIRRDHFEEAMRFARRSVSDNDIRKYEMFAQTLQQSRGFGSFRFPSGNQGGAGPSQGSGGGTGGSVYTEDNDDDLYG
CHOP inh = inhibitors of CHOP promoter induction, primary screen, cell-based, unfolded protein response, luciferase reporter | 220,000 compounds, 3.8% hits | CHO-K1 CHOP-promoter luciferase, tunicamycin-induced, 15-18 h | inhibition, % at 10 µM;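 active means compounds that reduced the stress-induced luciferase reporter signal by more than about 70% of percent inhibition, limit read from the data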
NS3 hel confirm = HCV NS3 helicase inhibitors, retest, confirmation, biochemical, Cy5 molecular beacon fluorescence, triplicate | 1,600 compounds, 31% hits | inhibition, % at 10.9 µM | NS3 helicase DNA unwinding | shares compounds with HCV NS3 hel inh | AID 1943, 2009;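 active means inhibition above the mean of all tested compounds plus 3 SD, cutoff set per campaign, cut at about 36% in these data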
DNA FID counter = compounds displacing fluorescent DNA intercalator, artefact control for HCV NS3 helicase inhibitor project, biochemical, FID fluorescence, triplicate; shares compounds with HCV NS3 hel inh; DNA fluorescent intercalator displacement; inhibition, % at 7.9 µM; 1,600 compounds, 4% hits; AID 1945, 2009; in the data active means inhibition above about 37%;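 further: higher means more displacement of ethidium bromide from the DNA hairpin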
DNA FID DR = compounds displacing fluorescent intercalator from DNA, dose response, counter-screen for HCV NS3 helicase inhibitor project, biochemical, fluorescence. shares compounds with HCV NS3 hel inh. fluorescent intercalator displacement from DNA. IC50, µM. 120 tested, under 10 active. AID 2172, 2009; call rule not given here
A number is an active result; n = inactive; x = no result shown; ! = not confirmed by another sample. Hits are enriched below; roughly 4.5% of the tested compounds scored in any of these assays.

SMILES	HCV NS3 hel inh	CHOP UPR activ	M18AAP inhibitor	UPR XBP1 act	p97 inhibitor	CHOP inh	NS3 hel confirm	DNA FID counter	others
O=C(O)CCc1ccc(-c2cccs2)n1Cc1ccco1	41	n	n	n	n	n	n	n
O=C(CSc1ncccc1C(=O)O)c1ccccc1	n	n	n	n	n	n	x	x
CCc1nnc(NC(=O)c2ccc(Br)c(S(=O)(=O)N3CCOCC3)c2)s1	n	n	n	n	x	x	x	x
O=[N+]([O-])c1ccc(NCc2ccc(Cl)cc2)nc1	n	n	n	n	n	n	x	x
COc1ccc(NC(=O)CN(C)S(=O)(=O)c2ccc(Cl)cc2)cn1	x	n	x	n	x	x	x	x
Cc1ccc(NC(=O)c2cccc(S(=O)(=O)N3CCc4ccccc4C3)c2)nc1	x	n	x	n	x	x	x	x
O=C(/C=C/c1ccccc1Cl)c1ccccc(=O)c1O	44	x	n	x	n	n	78	n	DNA FID DR=n
Cc1cc(C)c(-c2c(O)c3cccc4c3n(c2=O)CCC4)c(C)c1	40	n	n	n	n	n	n	n
O=C(c1ccccc1F)N1CCN(c2ccccc2)CC1	n	n	n	n	n	n	x	x
CC1Sc2ccc(S(=O)(=O)CCC(=O)NC3CCCC(C)C3C)cc2NC1=O (configuration not stated)	54	n	n	n	x	x	n	n
C/C(CC(=O)Nc1ccc(Cl)c(C(F)(F)F)c1)=N\NC(=O)c1ccccc1O	41	n	n	n	n	n	n	n
CCCc1cc(=O)oc2cc(C)c(CN3CCCC3)c(O)c12	40	n	n	n	n	n	41	n
CCOC(=O)c1c(-c2ccc(C)cc2)csc1NC(=O)C1CC=CCC1C(=O)O (configuration not stated)	43	n	n	n	n	n	74	n
O=C(COc1ccccc1)Nc1nnc(-c2ccccc2Cl)o1	n	n	n	n	x	x	x	x
COc1cc(C2Nc3cccc4cccc(c34)N2)ccc1OC(C)=O	n	n	n	n	n	n	x	x
CCc1ccc(NC(=O)C(=O)NCc2ccccn2)cc1	n	n	n	n	n	n	x	x
CCc1ccc(N2NC(=O)/C(=C/C=C/c3ccco3)C2=O)cc1	49.6	n	n	n	n	n	46.1	n
O=c1ccc(N=Nc2ccccc2)ccc1O	50.9	x	n	x	n	n	47.7	n	DNA FID DR=n
CCN(CC)CCn1cnc2c([nH]c3cccc(OC)c32)c1=O	42	n	n	n	n	n	n	n
CC(Oc1ccc2c(-c3ccccc3)cc(=O)oc2c1)C(=O)NC(Cc1c[nH]c2ccc(O)cc12)C(=O)O (configuration not stated)	41	n	n	n	x	x	39	n
Cc1cccc(-c2nc3ccccc3c(=O)n2NC(=S)N(C)C)c1	39.2	n	n	n	n	n	n	n
C=CCn1c(SCCCC)nc(O)cc1=O	39.9!	n	n	n	n	n	n	n
Cc1ccccc1OCC(=O)NCC(=O)N/N=C/c1cccc([N+](=O)[O-])c1	n	n	n	n	n	n	x	x
O=C(O)C1CCN(c2nc(-c3ccccc3)c3cc(Br)ccc3n2)CC1	48.2	n	n	n	x	x	68.5	n
O=C(Nc1cccc2ccccc12)c1ccc([N+](=O)[O-])cc1	41.3	n	n	n	x	x	n	n
SMILES	HCV NS3 hel inh	CHOP UPR activ	M18AAP inhibitor	UPR XBP1 act	p97 inhibitor	CHOP inh	NS3 hel confirm	DNA FID counter	others
CCOC(=O)C1C2C=CC(CC2)N1c1ccccc1 (configuration not stated)	x	n	x	n	x	x	x	x
COc1cc(/C=N/NC(N)=O)cc([N+](=O)[O-])c1O	38.9	n	n	n	n	n	n	n
O=C(CN1CCN(C(=O)C2COc3ccccc3O2)CC1)Nc1ccc(F)cc1 (configuration not stated)	n	n	n	n	n	n	x	x
COc1cc(Cl)c(CNC[C@H]2O[C@@H](n3cnc4c(N)ncnc43)[C@H](O)[C@@H]2O)c(Cl)c1O	x	n	x	n	x	x	x	x
CCc1cc(=O)oc2cc(C)c(CN3CCCC3)c(O)c12	39	n	n	n	n	n	n	n
CCN(CC)c1ccc(/C=N/NC(=O)c2c(-c3ccccc3)noc2C)cc1	n	n	n	n	x	x	x	x
CC(OC(=O)c1ccc(OCC2CCCO2)cc1)C(=O)N(C)Cc1ccccc1 (configuration not stated)	x	n	x	n	x	x	x	x
COc1cccc(C(=O)NCCS(=O)(=O)NCc2ccc(Cl)cc2)c1	x	n	x	n	x	x	x	x
CNc1ccc(Br)cc(C(=O)/C=C/c2cc(OC)ccc2OC)c1=O	40	n	n	n	n	n	61	n	DNA FID DR=n
Cc1ccc2nc(-c3ccncc3)c(Nc3ccccc3)n2c1	n	n	n	n	n	n	x	x
N#Cc1cc([N+](=O)[O-])ccc1NC(=O)COC(=O)C12CC3CC(CC(C3)C1)C2	n	n	n	n	n	n	x	x
COc1ccc(NC(=S)NCCc2ccccc2)c(C)c1	n	n	n	n	x	x	x	x
Cc1csc(NC(=O)CSc2nnc(C)s2)n1	n	n	n	n	n	n	x	x
CC1(C)Cc2c(c(N3CCCC3)nc3sc(C(=O)Nc4ccccc4)c(N)c23)CO1	n	n	n	n	x	x	x	x
